# How the values were obtained:
# [1] = molecular target: T1, Sphingosine 1-phosphate receptor 1 (Homo sapiens, UniProt P21453); assay: Agonist activity at human S1P1 receptor expressed in human U2OS cells co-expressing eGFP assessed as receptor internalization after 1 hr relative to 1-(4-(6-benzylbenzofuran-2-yl)-3-fluorobenzyl)azetidine-3-carboxylic acid; type: functional, cell-based
# In short: (§1)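 hS1P1-GFP fusion expressed in U2OS cells; agonism read as receptor internalization. Percent efficacy is relative to 1.00 μM reference agonist, and >top concentration is reported when activity stays under 10% of control. Each value is the mean of at least two determinations.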
# [2] = molecular target: T2, Sphingosine 1-phosphate receptor 3 (Homo sapiens, UniProt Q99500); assay: Agonist activity at human S1P3 receptor expressed in CHO-K1 cells co-expressing Gq/i5 G-protein assessed as calcium mobilization by FLIPR assay; type: functional, cell-based
# In short: (§2)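 hS1P3 and Gq/i5 co-transfected into CHO-K1 cells; agonism read as Ca2+ mobilization. Percent efficacy is relative to 0.200 μM S1P, and >top concentration is reported when activity stays under 10% of control. Each value is the mean of at least two determinations.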
# [3] = molecular target: T2, Sphingosine 1-phosphate receptor 3; assay: Agonist activity at human S1P3 receptor expressed in CHO-K1 cells co-expressing Gq/i5 G-protein assessed as calcium mobilization by FLIPR assay relative to S1P; type: functional, cell-based; in short: as §2
# [4] = Fraction unbound in rat plasma at 5 ug/ml by ultracentrifugation analysis; type: ADME, cell-free
# In short: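 Plasma protein binding determined by ultracentrifugation at 5.0 μg/mL test compound.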
# [5] = molecular target: T1, Sphingosine 1-phosphate receptor 1; assay: Agonist activity at human S1P1 receptor expressed in human U2OS cells co-expressing eGFP assessed as receptor internalization after 1 hr; type: functional, cell-based; in short: as §1
# Rattus norvegicus = assay: Immunomodulatory activity in Lewis rat assessed as reduction of circulating lymphocytes count at 1 mg/kg, po after 24 hrs relative to control; type: functional; set-up: scale not given: the % may be the effect or the level left
# In short: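 Female Lewis rats dosed orally at 0.3, 1.0 or 3.0 mg/kg in 20% captisol, pH 2, N = 5/group. Blood lymphocyte counts and plasma concentration taken 24 h postdose. Compared with vehicle by ANOVA/Dunnett's test, P < 0.05.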
# T2 sequence (Q99500 whole entry): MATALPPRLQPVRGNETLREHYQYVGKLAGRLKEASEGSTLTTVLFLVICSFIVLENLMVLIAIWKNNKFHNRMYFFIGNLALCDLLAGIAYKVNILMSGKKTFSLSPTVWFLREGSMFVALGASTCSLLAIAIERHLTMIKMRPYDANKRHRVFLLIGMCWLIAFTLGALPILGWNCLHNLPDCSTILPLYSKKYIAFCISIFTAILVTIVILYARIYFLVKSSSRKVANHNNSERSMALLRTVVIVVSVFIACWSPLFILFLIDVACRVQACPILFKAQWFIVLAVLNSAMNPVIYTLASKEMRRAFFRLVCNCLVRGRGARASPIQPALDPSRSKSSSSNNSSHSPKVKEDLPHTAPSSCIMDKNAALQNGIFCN
# T1 sequence (P21453 whole entry, the tested form may be a part): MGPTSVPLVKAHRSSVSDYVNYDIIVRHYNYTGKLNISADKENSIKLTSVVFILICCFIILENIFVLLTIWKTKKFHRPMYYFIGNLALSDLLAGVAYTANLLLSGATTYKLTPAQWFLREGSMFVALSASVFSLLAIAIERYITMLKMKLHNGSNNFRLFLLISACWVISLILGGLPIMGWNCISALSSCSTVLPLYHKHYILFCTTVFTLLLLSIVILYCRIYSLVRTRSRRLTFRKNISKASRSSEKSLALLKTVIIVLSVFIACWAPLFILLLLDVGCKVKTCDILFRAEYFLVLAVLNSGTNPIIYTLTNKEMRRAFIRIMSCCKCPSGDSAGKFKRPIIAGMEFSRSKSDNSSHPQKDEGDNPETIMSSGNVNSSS
Efficacy [1],EC50 [2],Efficacy [3],fraction unbound at 5 ug/ml [4],EC50 [5],SMILES,Activity (Rattus norvegicus)
105%,354 nM,77%,,325 nM,O=C(O)C1CN(Cc2ccc(-c3nc4cc(Cc5ccccc5)ccc4o3)c(F)c2)C1,
,,24%,,42 nM,O=C(O)C1CN(Cc2ccc(-c3nc4cc(Cc5ccccc5)ccc4s3)c(F)c2)C1,
,> 25000 nM,,,> 6250 nM,O=C(O)C1CN(Cc2ccc(-c3nc4ccc(Cc5ccccc5)cc4[nH]3)c(F)c2)C1,
121%,4880 nM,41%,,42 nM,O=C(O)C1CN(Cc2ccc(-c3nc4cc(Cc5ccccc5Cl)ccc4s3)c(F)c2)C1,63%
118%,2440 nM,40%,,26 nM,Cc1ccccc1Cc1ccc2sc(-c3ccc(CN4CC(C(=O)O)C4)cc3F)nc2c1,63%
138%,687 nM,22%,,21 nM,O=C(O)C1CN(Cc2ccc(-c3nc4cc(Cc5cccc(F)c5)ccc4s3)c(F)c2)C1,
84%,,50%,,,O=C(O)C1CN(Cc2ccc(-c3nc4ccc(Cc5ccccc5)cc4s3)c(F)c2)C1,

# Second part, the compound before the results:
SMILES,Efficacy [1],EC50 [2],Efficacy [3],fraction unbound at 5 ug/ml [4],EC50 [5],Activity (Rattus norvegicus)
O=C(O)C1CN(Cc2ccc(-c3cc4cc(Cc5ccccc5)ccc4o3)c(F)c2)C1,96%,1730 nM,42%,0.015,,
O=C(O)C1CN(Cc2ccc(-c3nc4cc(Cc5ccc(Cl)cc5)ccc4s3)c(F)c2)C1,117%,> 25000 nM,,,159 nM,
O=C(O)C1CN(Cc2ccc(-c3nc4cc(Cc5c(F)cccc5F)ccc4s3)c(F)c2)C1,126%,> 25000 nM,,,126 nM,
O=C(O)C1CN(Cc2ccc(-c3nc4cc(Cc5ccc(F)cc5)ccc4s3)c(F)c2)C1,129%,1910 nM,37%,,33 nM,
O=C(O)C1CN(Cc2ccc(-c3cn4cc(Cc5ccccc5)ccc4n3)c(F)c2)C1,115%,> 25000 nM,,,6720 nM,
